Data taken from ChEMBL document CHEMBL5257157, “Biological evaluation of novel amidino substituted coumarin-benzazole hybrids as promising therapeutic agents” (RSC Med Chem, 2023).

Experiments:
[1] = Cytotoxicity against human HEL 299 cells assessed as inhibition of cell growth incubated for 72 hrs by CellTiter96 Aqueous One Solution cell proliferation assay; type: toxicity, cell-based
Human alphaherpesvirus 1 = test: Antiviral activity against HSV-1 KOS infected in human HEL 299 cells assessed as inhibition of virus-induced cytopathogenic effect incubated for 3 to 7 days by MTS assay; type: functional, organism-based; details: Human alphaherpesvirus 1, KOS
LN-229 = test: Antiproliferative activity against human LN-229 cells assessed as inhibition of cell growth incubated for 72 hrs by CellTiter96 Aqueous One Solution cell proliferation assay; type: functional, cell-based; details: LN-229, 72 h
CAPAN-1 = test: Antiproliferative activity against human CAPAN-1 cells assessed as inhibition of cell growth incubated for 72 hrs by CellTiter96 Aqueous One Solution cell proliferation assay; type: functional, cell-based; details: CAPAN-1, 72 h
NCI-H460 = test: Antiproliferative activity against human NCI-H460 cells assessed as inhibition of cell growth incubated for 72 hrs by CellTiter96 Aqueous One Solution cell proliferation assay; type: functional, cell-based; details: NCI-H460, 72 h
[2] = Antiproliferative activity against human DND41 cells assessed as inhibition of cell growth incubated for 72 hrs by CellTiter96 Aqueous One Solution cell proliferation assay; type: functional, cell-based; details: DND41, 72 h
HL-60 = test: Antiproliferative activity against human HL-60 cells assessed as inhibition of cell growth incubated for 72 hrs by CellTiter96 Aqueous One Solution cell proliferation assay; type: functional, cell-based; details: HL-60, 72 h
K562 = test: Antiproliferative activity against human K562 cells assessed as inhibition of cell growth incubated for 72 hrs by CellTiter96 Aqueous One Solution cell proliferation assay; type: functional, cell-based; details: K562, 72 h
Z-138 = test: Antiproliferative activity against human Z138 cells assessed as inhibition of cell growth incubated for 72 hrs by CellTiter96 Aqueous One Solution cell proliferation assay; type: functional, cell-based; details: Z-138, 72 h
Huh-7 = test: Cytotoxicity against human Huh-7 cells assessed as inhibition of cell growth incubated for 72 hrs by CellTiter96 Aqueous One Solution cell proliferation assay; type: functional
[3] = Cytotoxicity against dog MDCK cells assessed as inhibition of cell growth incubated for 72 hrs by CellTiter96 Aqueous One Solution cell proliferation assay; type: toxicity, cell-based, Canis lupus familiaris
Human coronavirus 229E = test: Antiviral activity against HCoV-229E infected in human HEL 299 cells assessed as inhibition of virus-induced cytopathogenic effect incubated for 3 to 7 days by MTS assay; type: functional, organism-based
Human coronavirus OC43 = test: Antiviral activity against HCoV-OC43 infected in human HEL 299 cells assessed as inhibition of virus-induced cytopathogenic effect incubated for 3 to 7 days by MTS assay; type: functional, organism-based; details: Betacoronavirus 1, HEL 299
[4] = Antiviral activity against HCoV-NL63 infected in human Huh-7 cells assessed as inhibition of virus-induced cytopathogenic effect incubated for 3 to 7 days by MTS assay; type: functional, cell-based; details: Human coronavirus NL63, Huh-7
Influenza A virus [5] = test: Antiviral activity against influenza virus H1N1 infected in dog MDCK cells assessed as inhibition of virus-induced cytopathogenic effect incubated for 3 to 7 days by MTS assay; type: functional, organism-based
Influenza A virus [6] = test: Antiviral activity against influenza virus H3N2 infected in dog MDCK cells assessed as inhibition of virus-induced cytopathogenic effect incubated for 3 to 7 days by MTS assay; type: functional, organism-based
Influenza B virus = test: Antiviral activity against influenza B virus infected in dog MDCK cells assessed as inhibition of virus-induced cytopathogenic effect incubated for 3 to 7 days by MTS assay; type: functional, organism-based
[7] = system: Respiratory syncytial virus; test: Antiviral activity against RSV infected in human HEL 299 cells assessed as inhibition of virus-induced cytopathogenic effect incubated for 3 to 7 days by MTS assay; type: functional, organism-based
Yellow fever virus = test: Antiviral activity against Yellow fever virus 17D infected in human Huh-7 cells assessed as inhibition of virus-induced cytopathogenic effect incubated for 3 to 7 days by MTS assay; type: functional, organism-based
Zika virus = test: Antiviral activity against Zika virus Mr776 infected in human Huh-7 cells assessed as inhibition of virus-induced cytopathogenic effect incubated for 3 to 7 days by MTS assay; type: functional, organism-based; details: Mr776, Huh-7
Sindbis virus = test: Antiviral activity against Sindbis virus infected in human Huh-7 cells assessed as inhibition of virus-induced cytopathogenic effect incubated for 3 to 7 days by MTS assay; type: functional, organism-based
[8] = Antioxidant activity assessed as ABTS radical scavenging activity incubated for 5 mins by absorbance based microplate reader analysis; type: functional
In short: (§1)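 Pure compounds tested in three colorimetric antioxidant assays, each run alongside the reference BHT. […] ABTS: direct reaction with ABTS•+ radical cation, reported as IC50. DPPH: scavenging of the stable DPPH radical by proton or electron donation, reported as IC50. FRAP: reducing power, expressed as mmolFe2+/mmolC.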

[9] = Antioxidant activity assessed as DPPH radical scavenging activity incubated for 5 mins by absorbance based microplate reader analysis; type: functional; in short: as §1
[10] = Antioxidant activity assessed as reduction of Fe3+ complex to Fe2+ analogue by measuring mmolFe2+/mmolc by FRAP assay; type: functional; in short: as §1

Row | SMILES | CC50 at 72 h [1] | EC50 (Human alphaherpesvirus 1) | IC50 (LN-229) | IC50 (CAPAN-1) | IC50 (NCI-H460) | IC50 [2] | IC50 (HL-60) | IC50 (K562) | IC50 (Z-138) | CC50 (Huh-7) | CC50 at 72 h [3] | EC50 (Human coronavirus 229E) | EC50 (Human coronavirus OC43) | EC50 [4] | EC50 (Influenza A virus [5]) | EC50 (Influenza A virus [6]) | EC50 (Influenza B virus) | EC50 [7] | EC50 (Yellow fever virus) | EC50 (Zika virus) | also measured
1 | O=c1[nH]c(=O)n([C@H]2C[C@H](O)[C@@H](CO)O2)cc1/C=C/Br [BRIVUDINE] | > 100 µM | 0.05 µM | – | – | – | – | – | – | – | – | – | – | – | – | – | – | – | – | – | – | –
2 | COc1cc([C@@H]2c3cc4c(cc3[C@@H](O[C@@H]3O[C@@H]5CO[C@@H](C)O[C@H]5[C@H](O)[C@H]3O)[C@H]3COC(=O)[C@H]23)OCO4)cc(OC)c1O [ETOPOSIDE] | – | – | 0.43 µM | 1.45 µM | 3.65 µM | 2.8 µM | 0.42 µM | 1.77 µM | 0.85 µM | – | – | – | – | – | – | – | – | – | – | – | –
3 | Cc1ccc2oc(=O)c(-c3nc4cc(C5=NCCN5)ccc4[nH]3)c(Cl)c2c1 | 77 µM | > 100 µM | 9.1 µM | 10.2 µM | 31.7 µM | 5.8 µM | 21.5 µM | 9.9 µM | 6.4 µM | < 0.8 µM | 10 µM | > 100 µM | > 100 µM | > 100 µM | > 100 µM | > 100 µM | > 100 µM | > 100 µM | > 100 µM | > 100 µM | EC50 (Sindbis virus): > 100 µM; IC50 [8]: 350 µM; IC50 [9]: 190 µM; Activity [10]: 47.1 mmol/mmol
4 | CCC(CC)COC(=O)[C@H](C)N[P@](=O)(OC[C@H]1O[C@@](C#N)(c2ccc3c(N)ncnn23)[C@H](O)[C@@H]1O)Oc1ccccc1 [REMDESIVIR] | > 10 µM | – | – | – | – | – | – | – | – | > 10 µM | – | 0.06 µM | 0.06 µM | 0.03 µM | – | – | – | 0.03 µM | 6.2 µM | 0.7 µM | EC50 (Sindbis virus): > 10 µM
5 | NC(=O)c1ncn([C@@H]2O[C@H](CO)[C@@H](O)[C@H]2O)n1 [RIBAVIRIN] | > 250 µM | – | – | – | – | – | – | – | – | 8.9 µM | 67 µM | 82.6 µM | – | > 250 µM | 10.5 µM | 4 µM | 2.8 µM | 10.8 µM | > 250 µM | > 250 µM | –
6 | CCN(CC)c1ccc2cc(-c3nc4cc(C5=NCCCN5)ccc4[nH]3)c(=O)oc2c1 | > 100 µM | > 100 µM | 97 µM | 66.7 µM | > 100 µM | 10.8 µM | 63.8 µM | 63.5 µM | 67.3 µM | > 100 µM | 43.4 µM | > 100 µM | > 100 µM | > 100 µM | > 100 µM | > 100 µM | > 100 µM | 73.3 µM | 72.6 µM | 77.7 µM | EC50 (Sindbis virus): > 100 µM; IC50 [8]: 110 µM; IC50 [9]: 610 µM; Activity [10]: 28.8 mmol/mmol
7 | CCN(CC)c1ccc2cc(-c3nc4ccc(C5=NCCN5)cc4s3)c(=O)oc2c1 | > 100 µM | 47.9 µM | > 100 µM | 80.6 µM | > 100 µM | 10.2 µM | > 100 µM | 65.5 µM | 11.3 µM | 54.2 µM | 64.2 µM | > 100 µM | 69.7 µM | > 100 µM | > 100 µM | > 100 µM | > 100 µM | > 100 µM | > 100 µM | > 100 µM | EC50 (Sindbis virus): > 100 µM; IC50 [8]: 2190 µM; Activity [10]: 2.84 mmol/mmol
8 | Cc1cc(C(C)(C)C)c(O)c(C(C)(C)C)c1 [BUTYLATED HYDROXYTOLUENE] | – | – | – | – | – | – | – | – | – | – | – | – | – | – | – | – | – | – | – | – | IC50 [8]: 180 µM; IC50 [9]: 25 µM
9 | CC(=O)N[C@H]1[C@H]([C@H](O)[C@H](O)CO)OC(C(=O)O)=C[C@@H]1NC(=N)N [ZANAMIVIR] | – | – | – | – | – | – | – | – | – | – | > 100 µM | – | – | – | 0.1 µM | 16.8 µM | 0.05 µM | – | – | – | –
10 | CC(N)C12CC3CC(CC(C3)C1)C2 (stereo not given) [RIMANTADINE] | – | – | – | – | – | – | – | – | – | – | > 100 µM | – | – | – | 5 µM | 0.05 µM | > 100 µM | – | – | – | –
